# STAT1 blocker – STAT1 signaling inhibition. NIH 3T3 STAT1-luciferase reporter, IFN-gamma, luminescence. inhibition, % at 5.5 µM. actives 0.35% (n = 200,000). AID 920;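 active = inhibition above a set limit, the mean inhibition across all tested compounds plus 3 SD, cut at about 34% in these data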;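 note: 0% = IFN-gamma with DMSO and 100% = IFN-gamma with 300 µM nifuroxazide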
# STAT3 inh – STAT3 signaling inhibition; U3A cells, IL-6 STAT3-luciferase reporter, luminescence; host cell line lacks STAT1; AID 862; inhibition, % at 5.5 µM; actives 0.89% (n = 190,000);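 active = inhibition above the mean inhibition across all screened compounds plus 3 SD, cut at about 44% in these data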;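 note: 0% = DMSO only wells and 100% = 100 µM nifuroxazide control wells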
# APP 5'UTR act – activates APP 5'UTR luciferase reporter | SH-SY5Y APP 5'UTR luciferase reporter, luminescence; zero percent = DMSO vehicle wells | activation, % at 2 µM | actives 1% (n = 190,000) | AID 1276;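 active = activation above a set limit, based on mean plus 3 SD of controls, cut at about 140% in these data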
# NF-kB neuron act – compounds increasing NF-kB expression in human neuronal cells. NF-kB reporter expression; hits give high values. fold change at 12.5 µM. actives 1.6% (n = 190,000). AID 1239; in the data active = fold change above about 3.3
# STAT3 act – activators of IL-6 induced STAT3 signaling | actives 0.91% (n = 190,000) | U3A cells, IL-6 STAT3-luciferase reporter, luminescence; 100% = signal with IL-6 EC80 alone | activation (% of control), % at 5.6 µM;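 active = activation above the screen-wide mean of compound activation plus 3 SD, cut at about 130% in these data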;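 note: 0% = background luminescence of wells with medium and substrate only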
#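 Material: STAT1-lacking human U3A cells, STAT3 luciferase reporter | Benchmarks: IL-6-only wells as 100% reference | Probe or stimulus: IL-6 (33 ng/mL) | Timing: Compound 1 h, then IL-6 6 h at 37 °C | Detection: Luminescence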
# STAT1 activator – increases IFN-gamma driven STAT1 reporter signal; AID 932; activation (% of control), % at 5.5 µM; actives 2.6% (n = 200,000); NIH 3T3 STAT1-luciferase reporter, luminescence; 100% = IFN-gamma alone, no compound;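 active = activation above the screen-wide mean activation plus 3 SD, cut at about 130% in these data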;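 note: raw ratio to IFN-gamma control signal so 100% means no change and 0% no light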
# An asterisk follows results filed as active; nt = not tested or not shown. Hits are enriched below; roughly 5.1% of the tested compounds scored in any of these assays.
SMILES,STAT1 blocker,STAT3 inh,APP 5'UTR act,NF-kB neuron act,STAT3 act,STAT1 activator
Cc1cccc(N2CCN(C(=O)N3CCOCC3)CC2)c1C,1.7,12.2,-4.3,1.6,91.5,96.9
COc1ccc2sc(NC(C)=O)nc2c1,-38.7,11.1,103.0,2.42,92.5,136.1*
Cc1ccc(OCCN2CCN(C(=O)CCC(=O)Nc3nnc(C)s3)CC2)cc1,-10.0,4.4,-8.0,1.24,99.8,109.1
O=C(Nc1nnc(-c2cccs2)s1)c1cccc(F)c1,-39.0,-5.3,93.0,2.42,106.0,134.5*
COCCNc1oc(-c2ccc(Cl)cc2)nc1C#N,-31.9,1.8,49.7,2.36,100.8,129.2*
CCOC(=O)c1sc(N=NC2=C(O)CC(C)(C)CC2=O)c(C(=O)OCC)c1C,5.0,18.3,10.3,0.97,89.8,94.1
Cc1ccc(-c2nc3cccnc3s2)cc1NS(C)(=O)=O,-45.0,nt,60.7,1.11,nt,139.4*
COCC(C)n1c(C)cc(C(=O)CSc2nc3ccccc3c(=O)[nH]2)c1C (stereo not given),16.3,29.4,0.1,0.98,79.6,85.2
CCOC(=O)CC(=O)CSc1nc(-c2cccnc2)ccc1C#N,2.3,16.9,0.2,1.05,88.9,97.8
O=C(Nc1ccccc1O)c1ccc(NS(=O)(=O)c2cccc3cccnc23)cc1,5.6,nt,46.7,11.8*,nt,93.7
COc1ccc(-c2coc3cc(OC)cc(O)c3c2=O)cc1,-48.1,-1.3,154.9*,5.52*,102.2,143.0*
Cc1ccsc1/C=N/NC(=O)c1ccccn1,-53.9,6.5,84.7,2.55,94.5,148.0*
Cc1ccc2nc(/C(C#N)=C\c3ccc(N4CCOCC4)o3)[nH]c2c1,-50.4,15.9,120.9,2.53,89.3,145.3*
CC(=O)c1ccc(OC2OCCOC2Oc2ccc(C(C)=O)cc2)cc1 (stereo not given),-3.9,-1.3,27.7,1.25,99.8,103.8
O=C(Nc1ccon1)c1cc2c(s1)CCCCCC2,-50.0,-7.7,124.3,2.98,108.4,141.2*
CC(c1ccc(F)cc1)n1c(Cn2ncc3ccccc3c2=O)n[nH]c1=S (stereo not given),13.4,10.2,-6.7,0.86,98.4,87.6
O=C(OCc1nc2ccccc2s1)c1ccco1,-49.3,-30.0,87.0,1.12,132.8,142.6*
COc1cc(CNc2ccc(C)c(C)c2)cc(OC)c1OC,1.1,2.4,8.8,1.01,103.5,99.5
CCC1(C)Cc2nc3sc(C(=O)O)c(N)c3cc2CO1 (stereo not given),-3.3,-3.1,-2.2,1.03,108.4,104.4
CCC(=O)c1ccc(N2CCN(C(=O)c3ccccc3)CC2)c(F)c1,3.6,5.9,12.4,1.14,98.7,95.2
O=C(NNC(=O)C1CCN(Cc2ccc(F)cc2Cl)CC1)Nc1ccc([N+](=O)[O-])cc1,-0.9,0.0,12.2,0.94,103.1,99.0
CSc1nc2ccc(S(=O)(=O)N3CCOCC3)cc2s1,2.2,-39.1,10.4,0.77,135.1*,98.0
CN(C)CCNC(=S)Nc1ccc(-c2nc3ccccc3[nH]2)cc1,-1.6,20.7,162.9*,3.7*,88.8,101.8
CN(C)/C=C1/Oc2c(ccc3ccccc23)C1=O,-10.2,21.5,0.6,1.58,83.9,108.9
CNC(=S)N/N=C/c1ccc(C(C)C)cc1,-39.0,18.2,63.7,nt,91.3,129.4*
SMILES,STAT1 blocker,STAT3 inh,APP 5'UTR act,NF-kB neuron act,STAT3 act,STAT1 activator
CCc1cc2c(=O)n(CC(=O)NCCc3ccc(OC)c(OC)c3)cnc2s1,-10.2,-6.8,-1.7,1.04,107.8,107.7
Cc1ccc(O)c(NC(=O)c2ccco2)c1,-21.3,-6.9,59.2,2.63,109.0,119.5
O=C(CC1CCCC1)Nc1nc2ccccc2[nH]1,-48.0,-6.4,91.3,2.33,109.2,144.0*
COC(c1ccccc1)c1nnc(CCC(=O)NCCC(C)C)o1 (stereo not given),-1.8,6.8,-16.3,1.06,99.1,101.6
COc1ccccc1NS(=O)(=O)c1cc(NC(=O)c2ccncc2)ccc1N1CCCC1,8.6,-3.5,23.0,1,104.0,90.7
C=CCN(CC=C)c1cnn(-c2nc3ccccc3[nH]2)c(=O)c1Cl,-23.4,23.2,141.6*,2.76,79.8,121.5
O=S(=O)(/C=C/c1ccccc1)Oc1ccccc1,15.3,26.9,20.7,0.98,77.5,86.0
c1ccc(SCc2nc3ccccc3[nH]2)cc1,-12.8,5.7,68.5,2.27,99.0,111.8
O=C(NC(=S)Nc1ccc2cn[nH]c2c1)c1ccccc1,-53.0,-7.7,43.8,1.01,112.8,147.5*
Clc1ccc(CN2CCN(c3ccccc3)CC2)cn1,-17.6,13.0,5.3,1,93.3,113.7
O=C1CCCN1c1ccc(S(=O)(=O)N2CCN(c3ccccc3)CC2)cc1,5.7,6.8,12.5,1.05,97.0,92.9
O=C(CCc1ccccc1)Nc1ccc(Cl)cn1,-32.6,4.0,-75.3,1.85,100.7,130.1*
Cc1ccc2c(c1)c1cccc3c1n2CCN3CCC(N)=O,-47.2,-22.2,88.3,1.48,124.6,142.9*
COc1ccc(S(=O)(=O)N(C)C)cc1NC(=O)Cc1c[nH]c2ccccc12,13.8,-40.0,28.6,1.05,133.3*,87.7
CCOC(=O)N1CCC(N2C(=O)c3ccccc3C2Nc2c(C)cccc2C)CC1 (stereo not given),0.8,8.1,16.9,0.86,97.3,99.2
CCCCn1nnc(NC(=O)c2cc3ccccc3o2)n1,-27.9,-1.0,25.0,2.01,103.5,134.6*
COc1cc(C2C(C#N)=C(N)Oc3cc(O)ccc32)cc(OC)c1OC (stereo not given),9.9,-9.9,-94.5,1.03,112.2,90.9
CCCOc1ccc(/C=C/C(=O)NCc2ccccc2)cc1,-3.0,16.0,14.5,1.24,89.8,102.6
Cc1ccsc1/C=N/NC(=O)c1cccs1,-37.3,4.7,29.2,2.1,95.4,133.8*
Cc1ccc(CNC(=O)CSc2ccsc2[N+](=O)[O-])cc1,-36.7,-15.4,51.9,1.6,114.7,133.5*
CC(C)N1CCC(N2CCN(CCCn3cccn3)CC2CCO)CC1 (stereo not given),-3.9,5.5,-8.7,1.22,99.1,102.1
Cc1cc(NCCCn2ccnc2)n2ncc(-c3ccc(Cl)cc3)c2n1,-61.9,-61.0,253.3*,1.34,152.2*,155.7*
Cc1nc2c(-c3ccccc3)c[nH]n2c(=O)c1Cc1ccccc1,-46.0,-7.1,92.5,1.06,106.8,141.5*
Cc1c(OCc2ccc([N+](=O)[O-])cc2)ccc2c3c(c(=O)oc12)CCC3,-6.2,-8.7,192.2*,0.87,104.8,108.2
CCCc1nc(Nc2nc3ccccc3o2)nc(C)c1C(=O)OCC,-48.0,-0.5,32.8,3.02,103.9,144.4*
O=c1cc[nH]c2ccc([N+](=O)[O-])cc12,-14.7,-18.5,-6.8,1.5,118.9,111.6
